Screening data from PubChem BioAssay.
rRNA inh HTS = inhibitors of bacterial rRNA selective over humanized ribosomes; GFP signal change (wild-type ribosome), % (test concentration not listed); E. coli WT GFP vs humanized-ribosome RFP mutants, fluorescence, 24 h; active compounds read low; DMSO median 0, no signal -100; hit rate 1.6% among 350,000; AID 720706;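 active = significant combined selectivity score with lowered wild-type GFP, culture density cut under 30%, mutant RFP and density less affected; inactive = any of these conditions unmet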
E-sel inducer = induces E-selectin expression in human endothelial cells; HUVEC E-selectin immunofluorescence imaging; normalized: neutral wells 0, TNF-alpha wells 100; hit rate 0.37% among 260,000; AID 686992; activation, % at 7.58 µM; P16581;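 active = mean E-selectin-positive cell signal at least 10% of the positive control, reached in at least 60% of replicates, without over 20% cell loss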
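Material: HUVEC primary endothelial cells; Amount: 3,000 cells per well; Dosing: single concentration; Medium: EGM-2 growth medium on 0.1% gelatin-coated wells; Read-out basis: percent E-selectin-positive cells; Signal: immunofluorescence imaging; Control set: TNF-alpha, DMSO.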
FGF22 binding = shifts melting point of recombinant human FGF22. Q9HCT0. recombinant FGF22 thermal shift, SYPRO orange fluorescence; percent of sucrose octasulfate shift, DMSO zero. activity (Tm shift, normalised), % at 9.99 µM. hit rate 1.5% among 340,000. AID 651658;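 active = mean Tm shift, scaled 0 neutral to 100 positive control, at about 1.3% or above, every replicate too, limit read from the data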
SIRT5 inh = inhibitors of human sirtuin-5 desuccinylase. Q9NXA8. Purified SirT5, succinyl-peptide AMC, trypsin-coupled fluorescence. inhibition, % at 15 µM. hit rate 1.1% among 330,000. AID 652115; in the data active = inhibition above about 15%
Target sequence (Q9NXA8 whole entry, looked up): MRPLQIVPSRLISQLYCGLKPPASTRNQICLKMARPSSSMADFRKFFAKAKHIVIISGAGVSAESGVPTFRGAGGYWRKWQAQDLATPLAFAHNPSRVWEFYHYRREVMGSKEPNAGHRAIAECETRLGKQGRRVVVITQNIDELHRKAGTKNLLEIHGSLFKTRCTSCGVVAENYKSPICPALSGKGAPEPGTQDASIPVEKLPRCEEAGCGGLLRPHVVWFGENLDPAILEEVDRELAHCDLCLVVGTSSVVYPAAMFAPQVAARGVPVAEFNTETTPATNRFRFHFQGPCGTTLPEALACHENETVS
Statin myotox sup = protects C2C12 myotubes from simvastatin toxicity; ATP luminescence, 48 h; scaled: DMSO 0, geranylgeraniol control 100; rescue of ATP level, % at 7.49 µM; hit rate 0.78% among 330,000; AID 602340;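 active = mean ATP rescue above about 67%, or every replicate alone reaching that limit, limit read from the data, passing the limit was not always enough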;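 note: myotubes were challenged with 10 µM simvastatin during compound exposure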
FN deposit inh = fibronectin deposition inhibition; AH1F fibroblasts, Alexa488-fibronectin deposition fluorescence, overnight; AID 743247; inhibition, % at 12.6 µM; hit rate 0.086% among 350,000;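 active = mean inhibition across replicates of 30% or more, regardless of how many single replicates reach that level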;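 note: positive control wells lacked labelled fibronectin entirely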
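Measured by – fluorescence 485/525 nm · System – AH1F fibroblast monolayer, labelled fibronectin deposition · Amount – 10000 cells per well · Buffer or medium – serum-reduced DMEM (2% serum) · Doses – single dose, pinned · Also added – fluorescent fibronectin at 24 nM final · Schedule – 1 h cell attachment, overnight exposure to compound and label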
An asterisk follows results filed as active. In the library only some 4% were active in any assay of this set; here they are far more common.

`C[C@@H]1CN([C@H](C)CO)C(=O)Cc2cc(NS(=O)(=O)c3ccc(Cl)cc3)ccc2O[C@H]1CN(C)Cc1ccc(Cl)c(Cl)c1` gave rRNA inh HTS -1, E-sel inducer 0, FGF22 binding 0, SIRT5 inh 15 and Statin myotox sup 91*.
Screening C[C@@H]1CCCCO[C@@H](CN(C)Cc2ccc(C(F)(F)F)cc2)[C@@H](C)CN([C@H](C)CO)C(=O)c2cc(NS(=O)(=O)c3cccs3)ccc2O1 returned rRNA inh HTS 0, E-sel inducer 0, FGF22 binding -1, SIRT5 inh 2 and Statin myotox sup -74.
For COc1ccc(S(=O)(=O)Nc2ccc3c(c2)C(=O)N([C@@H](C)CO)C[C@H](C)[C@H](CN(C)S(=O)(=O)c2cccs2)OCCCC[C@H](C)O3)cc1 the results were rRNA inh HTS 2, FGF22 binding 0, SIRT5 inh 15*, Statin myotox sup 7 and FN deposit inh 8.
Screening CCOC(=O)C(C)Sc1nc2c(cnn2-c2ccc(C)cc2)c(=O)[nH]1 (stereo not given) returned Statin myotox sup 97* and FN deposit inh 17.
For COc1ccc(S(=O)(=O)Nc2ccc3c(c2)C(=O)N([C@@H](C)CO)C[C@H](C)[C@@H](CN(C)S(=O)(=O)c2cccs2)OCCCC[C@@H](C)O3)cc1 the results were rRNA inh HTS 2, FGF22 binding 0, SIRT5 inh 13, Statin myotox sup 79* and FN deposit inh 3.
For Cc1ccc(C)c(Nc2cc(C(=O)NCc3cccnc3)c3ccccc3n2)c1 the results were rRNA inh HTS -26*, E-sel inducer 5, FGF22 binding 0, SIRT5 inh -4, Statin myotox sup -14 and FN deposit inh 1.
`CCn1nc(C(=O)OCc2cccc(S(=O)(=O)N(C)C)c2)c2ccccc2c1=O` gave rRNA inh HTS -25*, E-sel inducer 1, FGF22 binding 0, SIRT5 inh -4 and FN deposit inh 5.
Screening C[C@@H]1CN([C@H](C)CO)C(=O)Cc2cc(NC(=O)Nc3ccc4c(c3)OCO4)ccc2O[C@H]1CN(C)Cc1ccc(Cl)c(Cl)c1 returned rRNA inh HTS 2, E-sel inducer 300*, FGF22 binding 0, SIRT5 inh 3 and Statin myotox sup 32.
`COc1ccc(NC(=O)N(C)C[C@@H]2Oc3ncc(C#C[C@@H](C)O)cc3C(=O)N([C@H](C)CO)C[C@H]2C)cc1` gave rRNA inh HTS 1, E-sel inducer 0, FGF22 binding 0, SIRT5 inh 0 and Statin myotox sup -2.
`C[C@H](CO)N1C[C@H](C)[C@@H](CN(C)Cc2ccc(-c3ccccc3)cc2)Oc2ccc(NC(=O)Cc3cn(C)c4ccccc34)cc2CC1=O` gave rRNA inh HTS 1, E-sel inducer 5, FGF22 binding 0, SIRT5 inh -2 and Statin myotox sup 102*.
For C[C@@H]1CN([C@@H](C)CO)C(=O)c2cc(-c3ccc(C#N)cc3)cnc2O[C@@H]1CN(C)C(=O)Nc1ccc(C(F)(F)F)cc1 the results were rRNA inh HTS -11, E-sel inducer 0, FGF22 binding -1, SIRT5 inh 7, Statin myotox sup 2 and FN deposit inh -1.
For Cc1noc(C)c1NC(=O)N(C)C[C@H]1Oc2ccc(N(C)C)cc2CC(=O)N([C@@H](C)CO)C[C@H]1C the results were rRNA inh HTS 5, E-sel inducer 0, FGF22 binding -1, SIRT5 inh -4, Statin myotox sup -12 and FN deposit inh 0.
For COc1ccc(CC2(CO)COc3ccccc3C2=O)cc1 (stereo not given) the results were rRNA inh HTS -28*, FGF22 binding 0, SIRT5 inh -14 and FN deposit inh -5.
For CCCC(=O)Nc1ccc2c(c1)C(=O)N(C)[C@H]1CC[C@H](CC(=O)NCc3ccccc3)O[C@@H]1CO2 the results were rRNA inh HTS 4, E-sel inducer 0, FGF22 binding 0, SIRT5 inh 1, Statin myotox sup 5 and FN deposit inh -3.
For CCOCCCNCc1ccc(OCc2ccccc2C)c(OC)c1 the results were rRNA inh HTS 5, E-sel inducer 0, FGF22 binding 0, SIRT5 inh 20*, Statin myotox sup -11 and FN deposit inh 4.
For C[C@@H]1CN([C@H](C)CO)C(=O)c2cc(NC(=O)C3CCCCC3)ccc2O[C@@H]1CN(C)S(=O)(=O)c1cn(C)cn1 the results were rRNA inh HTS -1, E-sel inducer 0, FGF22 binding 0, SIRT5 inh -3, Statin myotox sup 7 and FN deposit inh 1.
For O=C(C[C@H]1C=C[C@@H](NC(=O)Nc2ccc(F)cc2)[C@H](CO)O1)NCCN1CCCC1 the results were rRNA inh HTS 3, E-sel inducer 0, FGF22 binding 0, SIRT5 inh 2, Statin myotox sup 0 and FN deposit inh 8.
